Bounds are passed on as bounds.

These results are taken from ChEMBL document CHEMBL4359827 (ACS Med Chem Lett, 2019).

The target in series [1] is T1, Indoleamine 2,3-dioxygenase 1 (Homo sapiens, UniProt P14902). The series can be described thus: Inhibition of IDO in human HeLa cells using tryptophan as substrate measured after 48 hrs in presence of INF gamma microplate reader analysis. The series is classed as cell-based.
The target of series [2] is Tryptophan 2,3-dioxygenase (Homo sapiens, UniProt P48775). The series can be described thus: Inhibition of human TDO expressed in Escherichia coli Rosetta measured after 1 hr microplate reader analysis.
Chain of Tryptophan 2,3-dioxygenase (P48775 whole entry): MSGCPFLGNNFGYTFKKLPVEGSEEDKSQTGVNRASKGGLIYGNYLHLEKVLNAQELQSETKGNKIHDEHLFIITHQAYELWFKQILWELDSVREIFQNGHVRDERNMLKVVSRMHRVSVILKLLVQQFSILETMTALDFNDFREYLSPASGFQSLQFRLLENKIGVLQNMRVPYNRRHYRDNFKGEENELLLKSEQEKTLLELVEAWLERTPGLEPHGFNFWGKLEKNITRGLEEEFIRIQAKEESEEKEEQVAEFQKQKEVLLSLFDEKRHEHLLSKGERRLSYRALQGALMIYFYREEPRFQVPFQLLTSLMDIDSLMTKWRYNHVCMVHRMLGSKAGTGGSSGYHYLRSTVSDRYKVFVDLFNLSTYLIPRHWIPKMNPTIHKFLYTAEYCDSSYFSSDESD
In series [3] the target is T1, Indoleamine 2,3-dioxygenase 1. The series can be described thus: Inhibition of human IDO1 expressed in Escherichia coli Rosetta measured after 1 hr by microplate reader analysis.
Series [4] is described as follows: AUC in C57BL/6 mouse at 10 mg/kg via oral gavage measured upto 24 hrs. The series is classed as ADME, organism-based. More on the design: time < 24 hr, dose 10 mg/kg, route oral. The settings on record: in vivo.
Series [5] in a line: AUC in Sprague-Dawley rat at 10 mg/kg via oral gavage measured upto 24 hrs. In kind it is ADME, organism-based. More on the design: time < 24 hr, dose 10 mg/kg, route oral. To be noted: in vivo.
Series [6] can be described thus: Oral bioavailability in Beagle dog at 2 mg/kg measured upto 24 hrs. To be noted: in vivo. In kind it is ADME, organism-based, Canis lupus familiaris.
Series [7] in a line: Half-life in C57BL/6 mouse at 10 mg/kg via oral gavage measured upto 24 hrs. The series is classed as ADME, organism-based. The settings on record: in vivo.
Series [8] has as its system Mus musculus. The series can be described thus: Reduction in plasma kynurenine levels in C57BL/6 mouse at 100 mg/kg, s.d ig measured after 2 hrs relative to control. To be noted: in vivo, po. In kind it is ADME, organism-based. More on the design: scale not given: the % may be the effect or the level left.
A short description of series [9]: Oral bioavailability in Sprague-Dawley rat at 10 mg/kg measured upto 24 hrs. In kind it is ADME, organism-based. The settings on record: in vivo.
Series [10] in a line: Oral bioavailability in C57BL/6 mouse at 10 mg/kg measured upto 24 hrs. To be noted: in vivo. The series is classed as ADME, organism-based.
A short description of series [11]: Protein binding in mouse plasma measured after 2 to 6 hrs by rapid equilibrium dialysis. The series is classed as ADME, cell-free. To be noted: read-out: PPB (converted). In general terms: In equilibrium dialysis only unbound substance equilibrates across the membrane.
The nature of series [12]: AUC in Beagle dog at 2 mg/kg via oral gavage measured upto 24 hrs. More on the design: time < 24 hr, dose 2 mg/kg, route oral. To be noted: in vivo. The series is classed as ADME, organism-based, Canis lupus familiaris.
A short description of series [13]: Cmax in Sprague-Dawley rat at 10 mg/kg via oral gavage measured upto 24 hrs. The settings on record: in vivo. In kind it is ADME, organism-based. Also on record: dose 10 mg/kg, route oral.
Series [14] in a line: Protein binding in dog plasma measured after 2 to 6 hrs by rapid equilibrium dialysis. The series is classed as ADME, cell-free, Canis lupus familiaris. The settings on record: read-out: PPB (converted).
A short description of series [15]: Half-life in Sprague-Dawley rat at 10 mg/kg via oral gavage measured upto 24 hrs. In kind it is ADME, organism-based. The settings on record: in vivo.
The subject of series [16] is MC-38. The series can be described thus: Antitumour activity against MC38 cells xenografted in humanized PD1 transgenic mouse assessed as tumour growth inhibition at 20 mg/kg, po bid for 14 days by digital caliper method relative to control. The series is classed as functional. To be noted: MC-38, po, 336 h, read-out: TGI. The essentials:
(§1)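 MC38 tumors implanted in hPD1 transgenic mice. Compound given orally at 20 or 50 mg/kg, bid × 14. Tumor growth inhibition (TGI) was calculated against control. Body weight was monitored.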
Background: A xenograft is tissue or cells of one species grown in another, often human tumour cells in immunodeficient mice.

Series [17] is described as follows: Cmax in C57BL/6 mouse at 10 mg/kg via oral gavage measured upto 24 hrs. In kind it is ADME, organism-based. More on the design: dose 10 mg/kg, route oral. The settings on record: in vivo.
Series [18] has as its system MC-38. The series can be described thus: Antitumour activity against MC38 cells xenografted in humanized PD1 transgenic mouse assessed as tumour growth inhibition at 50 mg/kg, po bid for 14 days by digital caliper method relative to control. In kind it is functional. The settings on record: MC-38, po, 336 h, read-out: TGI. The essentials: as §1
Series [19] in a line: Half-life in Beagle dog at 2 mg/kg via oral gavage measured upto 24 hrs. The series is classed as ADME, organism-based, Canis lupus familiaris. To be noted: in vivo.
A short description of series [20]: Cmax in Beagle dog at 2 mg/kg via oral gavage measured upto 24 hrs. In kind it is ADME, organism-based, Canis lupus familiaris. More on the design: dose 2 mg/kg, route oral. To be noted: in vivo.
In series [21] the test system is MC-38. The series can be described thus: Synergistic antitumour activity against MC38 cells xenografted in humanized PD1 transgenic mouse assessed as tumour growth inhibition at 20 to 50 mg/kg, po bid for 14 days pretreated with SHR-1210 at 5 mg/kg, ip qod for 8 days by digital caliper method relative to control.
A short description of series [22]: Protein binding in human plasma measured after 4 hrs by rapid equilibrium dialysis. The series is classed as ADME, cell-free. The settings on record: read-out: PPB (converted).
Series [23] is described as follows: Half-life in human liver microsomes. The series is classed as ADME, Microsome. (Liver microsomes are vesicles of endoplasmic reticulum, rich in cytochrome P450 enzymes.)
Series [24] in a line: Half-life in rat liver microsomes. The series is classed as ADME, Microsome.

T1 sequence (P14902 whole entry): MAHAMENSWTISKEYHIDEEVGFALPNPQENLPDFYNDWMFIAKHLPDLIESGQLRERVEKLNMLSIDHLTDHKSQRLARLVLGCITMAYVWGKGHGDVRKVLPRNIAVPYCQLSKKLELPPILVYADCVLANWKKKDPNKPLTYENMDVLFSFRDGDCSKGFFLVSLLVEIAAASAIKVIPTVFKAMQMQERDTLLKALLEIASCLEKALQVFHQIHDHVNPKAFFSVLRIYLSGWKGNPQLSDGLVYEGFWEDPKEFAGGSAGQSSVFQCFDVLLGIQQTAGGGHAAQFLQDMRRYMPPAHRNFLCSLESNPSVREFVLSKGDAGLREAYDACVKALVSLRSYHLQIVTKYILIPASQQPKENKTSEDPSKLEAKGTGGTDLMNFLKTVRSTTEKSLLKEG

Regarding `Cn1ccc2ccc(N3CCC(C4c5c(F)cccc5-c5cncn54)CC3)cc21` (stereo not drawn), the values for the IC50 in series [1], in series [2] and in series [3] were 203 nM, 376 nM and 27 nM, respectively.

In series [2], `Cn1cc(-c2cccc(N3CCC(C4c5c(F)cccc5-c5cncn54)CC3)c2)cn1` (stereo not drawn) returned a half-inhibitory concentration (IC50) of 639 nM.

`O=C(c1ccccc1)N1CCC(C2c3c(F)cccc3-c3cncn32)CC1` (stereo not drawn): the half-inhibitory concentration (IC50) in series [2] is 1270 nM; in series [3] it was 3560 nM.

Take `Fc1cccc2c1C(C1CCN(c3ccc(N4CCOCC4)cc3)CC1)n1cncc1-2` (stereo not drawn): the half-maximal inhibitory concentration (IC50) came to 1710 nM in [1], 1030 nM in [2] and 358 nM in [3].

As to `Fc1cccc2c1C(C1CCN(c3ccc(-c4ccncc4)cc3)CC1)n1cncc1-2` (stereo not drawn), the half-maximal inhibitory concentration (IC50) in series [1] was determined as 280 nM; in series [2], 353 nM; in series [3], 33 nM.

As for `Fc1cccc2c1C(C1CCNCC1)n1cncc1-2` (stereo not drawn), the concentration for half-maximal inhibition (IC50) in [2] and in series [3] was over 10000 nM each time.

As to `Cc1cc(-c2cnn(C)c2)ccc1N1CCC(C2c3c(F)cccc3-c3cncn32)CC1` (stereo not drawn), the half-maximal inhibitory concentration (IC50) in [1] came to 691 nM; in [2] it was 226 nM; in series [3], 20 nM.

With `Fc1cccc2c1C(C1CCCCC1)n1cncc1-2` (stereo not drawn), the IC50 in [1] stood at 568 nM; in series [2], 85 nM; in series [3], 108 nM.

As for `Fc1cccc2c1C(c1ccccc1)n1cncc1-2` (stereo not drawn), the IC50 in series [2] is 374 nM; in series [3], 2740 nM.

Turning to `Fc1cccc2c1C(Cc1ccccc1)n1cncc1-2` (stereo not drawn), the values for the 50% inhibitory concentration (IC50) in series [2] and in series [3] were 793 nM and 2730 nM, respectively.

With `Cc1cc(N2CCC(C3c4c(F)cccc4-c4cncn43)CC2)ccc1-c1cnn(C)c1` (stereo not drawn), the IC50 in series [1] stood at 121 nM; in series [2] it was 114 nM; in series [3], 14 nM.

In the case of `Fc1cccc2c1C(C1CCN(c3nc4ccccc4s3)CC1)n1cncc1-2` (stereo not drawn), the results for the IC50 in series [1], in series [2] and in series [3] were 440 nM, 195 nM and 19 nM, respectively.

`Cn1cc(-c2ccc(N3CCC([C@H]4c5c(F)cccc5-c5cncn54)CC3)cc2)cn1`: the AUC at 24 h in series [4] amounted to 29100 ng·h/mL; in series [5], 6130 ng·h/mL; in [12] it was 1340 ng·h/mL. For the same compound, the bioavailability in series [6] stood at 27.3%; in series [9] it was 60.3%; in [10], 59.6%. In addition, the half-life was 273 min in series [7]; 73.2 min in [15]; 389 min in [19]; 147 min in series [23]; 142 min in [24]. This compound displayed an Activity in series [8] of 57%. Besides, the fraction unbound in series [11] was 0.004; in series [14], 0.008. Besides, the values for the Cmax in series [13], in series [17] and in [20] were 1850 ng/mL, 3600 ng/mL and 166 ng/mL, respectively. Further, the inhibition in vivo at 20 mg/kg in series [16] was 39%. Moreover, in [18], the inhibition in vivo at 50 mg/kg was 78%. Moreover, the TGI in series [21] is reported as over 90%. Also, in [22], the fraction unbound at 4 h was 0.003.

Consider `Fc1cccc2c1C(C1CCN(c3ccccc3)CC1)n1cncc1-2` (stereo not drawn), for which the 50% inhibitory concentration (IC50) in [1] was 544 nM.

For the compound `Fc1cccc2c1C(C1CCCC1)n1cncc1-2` (stereo not drawn), the values for the IC50 in series [1], in [2] and in series [3] were 1240 nM, 95 nM and 764 nM, respectively.

`O[C@H](C[C@H]1c2c(F)cccc2-c2cncn21)[C@H]1CC[C@H](O)CC1` [NAVOXIMOD]: the IC50 in [2] amounted to 247 nM.

For `Fc1cccc2c1C(C1CCN(c3ccc(-c4cccnc4)cc3)CC1)n1cncc1-2` (stereo not drawn), the IC50 came out at 240 nM in [1], 183 nM in [2] and 70 nM in [3].

As for `Fc1cccc2c1C(C1CCN(c3nccs3)CC1)n1cncc1-2` (stereo not drawn), the results for the IC50 in series [1], in series [2] and in series [3] were 571 nM, 586 nM and 297 nM, respectively.

For the compound `Cn1cc(-c2cnc(N3CCC(C4c5c(F)cccc5-c5cncn54)CC3)nc2)cn1` (stereo not drawn), the figures for the IC50 in series [1], in series [2] and in series [3] were 324 nM, 579 nM and 113 nM, respectively.

Regarding `Fc1cccc2c1C(C1CCOCC1)n1cncc1-2` (stereo not drawn), the IC50 in series [1] stood at 5340 nM; in series [2] it was 189 nM; in series [3], 969 nM.

Broadly, the IC50 is the concentration at which inhibition is half-maximal. One may read the AUC as the area under the concentration-time curve, a measure of exposure. Broadly, the bioavailability is the share of a dose that reaches the circulation, judged against a reference dose that is usually intravenous. For orientation: half-life means the time in which the quantity being followed falls by half. A word on the Cmax: it is the maximum level reached in the sampled fluid or tissue. What is called TGI is the reduction of tumour growth relative to the control group.
